Screening results (PubChem)
This is a sample that favours compounds with a hit; in the whole collection about 12% have one here.
Lmaj promast: reduces viability of Leishmania major promastigotes; inhibition, % at 10 µM; actives 9% (n = 200,000); resazurin fluorescence viability; AID 1063; in the data active means inhibition above about 50%;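 further: promastigotes grown with compound for 44 hours at 28 °C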
ABCG2 block: inhibitors of human ABCG2 transporter, ABCB1 counter-screen; IgMXP3 cells, JC-1 efflux, flow cytometry; inhibition, % at 6.6 µM; actives 0.1% (n = 190,000);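 active means inhibition above 80%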;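 further: 0% = DMSO and 100% = nicardipine control wells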
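Test system: IgMXP3 (ABCG2) plus far-red-tagged CCRF-Adr (ABCB1) cells / Amount: 3 million cells/mL in well / Reagent: JC-1 transporter substrate / Timing: 10 min compound exposure, 25 °C / Signal: flow cytometry, 530 nm JC-1 signal / Read-out: percent efflux inhibition, scaled nicardipine 100% to DMSO 0% / Benchmarks: nicardipine as high control, DMSO as low control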
RAM inhibit: inhibitors of the yeast RAM network. S. cerevisiae dse1pr::URA3 reporter, 5-FOA growth OD615, 2 d; analog-sensitive cbk1-as2 kinase mutant strain. inhibition, % at 50 µM. actives 1.8% (n = 190,000);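 active means inhibition above a set limit, 3 SD over mean compound inhibition, cut at about 8.4% in these data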;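 further: 0% = DMSO-only wells with no growth and 100% = 10 µM 1-NA-PP1 full growth; inhibition rescues growth on 5-FOA so higher OD means more RAM inhibition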
WT yeast gro inh: growth inhibition of WT yeast, mitochondrial fusion screen; mitochondrial fusion phenotypic screen, WT strain; inhibition, % at 10 µM; actives 2.1% (n = 190,000); AID 1362; in the data active means inhibition above about 58%; tested in S. cerevisiae
ABCB1 block: inhibitors of human ABCB1 transporter, ABCG2 counter-screen | actives 0.067% (n = 190,000) | CCRF-Adr cells, JC-1 efflux, flow cytometry | P08183 | inhibition, % at 6.6 µM; in the data active means inhibition above about 40%;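 further: 0% = vehicle and 100% = reference inhibitor; higher value means more JC-1 retained so stronger ABCB1 efflux block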
Target sequence (P08183 whole entry, looked up): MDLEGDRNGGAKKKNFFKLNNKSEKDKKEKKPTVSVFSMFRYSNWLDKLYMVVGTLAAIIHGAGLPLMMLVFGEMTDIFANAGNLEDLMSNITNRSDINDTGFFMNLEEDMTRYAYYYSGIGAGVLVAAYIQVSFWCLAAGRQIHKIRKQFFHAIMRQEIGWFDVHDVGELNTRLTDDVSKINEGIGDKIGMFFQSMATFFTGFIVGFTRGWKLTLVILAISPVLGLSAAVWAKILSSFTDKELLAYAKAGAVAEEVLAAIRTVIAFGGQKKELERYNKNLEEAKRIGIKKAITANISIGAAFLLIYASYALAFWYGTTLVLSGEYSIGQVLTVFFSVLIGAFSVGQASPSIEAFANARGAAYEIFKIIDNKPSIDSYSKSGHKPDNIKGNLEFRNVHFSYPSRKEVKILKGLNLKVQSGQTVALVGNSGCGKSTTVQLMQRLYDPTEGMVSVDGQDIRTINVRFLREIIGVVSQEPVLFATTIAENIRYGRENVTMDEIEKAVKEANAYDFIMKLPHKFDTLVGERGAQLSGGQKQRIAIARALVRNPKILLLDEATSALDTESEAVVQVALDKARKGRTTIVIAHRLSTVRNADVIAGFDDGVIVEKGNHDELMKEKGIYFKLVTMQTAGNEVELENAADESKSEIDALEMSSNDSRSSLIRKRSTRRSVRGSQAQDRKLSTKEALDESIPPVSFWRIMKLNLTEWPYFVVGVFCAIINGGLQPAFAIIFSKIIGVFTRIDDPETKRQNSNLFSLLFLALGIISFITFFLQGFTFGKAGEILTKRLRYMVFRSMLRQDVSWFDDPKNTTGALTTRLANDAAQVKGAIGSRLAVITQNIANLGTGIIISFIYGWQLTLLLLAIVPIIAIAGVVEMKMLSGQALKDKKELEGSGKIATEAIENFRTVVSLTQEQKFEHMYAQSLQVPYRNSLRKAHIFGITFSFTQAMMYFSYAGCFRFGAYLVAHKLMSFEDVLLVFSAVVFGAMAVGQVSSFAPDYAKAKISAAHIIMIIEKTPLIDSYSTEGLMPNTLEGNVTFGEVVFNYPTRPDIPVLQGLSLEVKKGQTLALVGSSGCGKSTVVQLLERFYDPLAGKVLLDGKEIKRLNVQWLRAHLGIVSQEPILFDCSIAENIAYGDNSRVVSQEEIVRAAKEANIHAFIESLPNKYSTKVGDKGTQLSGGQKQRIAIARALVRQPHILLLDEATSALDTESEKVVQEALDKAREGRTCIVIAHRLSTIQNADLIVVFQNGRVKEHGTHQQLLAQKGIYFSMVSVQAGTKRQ
Lmaj promast 1uM: L. major promastigote growth inhibition, 1 uM repeat. inhibition, % at 1 µM. actives 13% (n = 1,100). shares compounds with Lmaj promast. AID 1258. resazurin fluorescence, 48 h;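 active means inhibition above about 50% in both repeat tests, limit read from the data; inconclusive means one repeat under the set limit, the other over it; inactive means both repeats under the set limit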
* hit, by the source's call; ? = inconclusive; · = no result given.

SMILES	Lmaj promast	ABCG2 block	RAM inhibit	WT yeast gro inh	ABCB1 block	Lmaj promast 1uM
CC(=O)NCC(=O)N1CCCC(C(=O)c2ccc(Oc3ccccc3)cc2)C1 (stereo not drawn)	2	0	0	10	0	·
Cc1cc(C)c2ccc3c(C)c(C)nc3c2[nH]1	56*	4	1	48	1	40
CCC(=O)N1CCc2cc(Br)cc(S(=O)(=O)NCC3CCCO3)c21 (stereo not drawn)	0	0	-1	-18	0	·
Cc1nn(-c2ccccc2)c2c1C(O)n1c(nc3ccccc31)S2 (stereo not drawn)	58*	45	-1	-9	4	-7
Cc1ccc(N2CN(Cc3cccnc3)CNC2=S)c(C)c1	86*	1	-1	-12	0	46
CCNc1nc(NC(C)C)nc(Oc2ccc(=O)n(C)n2)n1	0	2	1	2	0	·
N#CC1=C(Nc2ccccc2)SC=C(c2ccc(Cl)c(Cl)c2)N=C1N1CCOCC1	100*	2	-1	0	1	-14
CC1(C)Cc2ccccc2C(NNC(=O)c2ccccn2)=N1	98*	3	1	20	1	-7
CCC(C)[C@H](NC(=O)NCCCn1ccnc1)C(=O)OC (stereo partly drawn)	52*	-2	1	-6	0	-7
CN(C)S(=O)(=O)c1cccn1-c1ncc(C(F)(F)F)cc1Cl	100*	5	0	-12	1	29
CC(=O)NC1=NN(C(C)=O)C(C)(CS(=O)(=O)c2ccc3ccccc3c2)S1 (stereo not drawn)	-3	0	2	-10	0	·
Cc1cccc(CSc2cccc3cccnc23)c1	100*	4	-1	65	0	-9
Cc1cccc(C)c1N1CCN(c2nc(N(C)C)oc(=O)c2C#N)CC1	-7	10	3	-5	4	·
CN(C)c1cc(N/N=C/c2ccc(Cl)cc2)nc(N(C)C)n1	78*	2	1	71	1	74*
CC(C)(C)c1ccc(S(=O)(=O)N2C=CC(C(F)(F)F)=NCC2)cc1	59*	13	-1	-8	3	-13
Cc1ccc2c(C)c(C(=O)NCc3ccc(S(N)(=O)=O)cc3)oc2c1	-5	3	3	3	0	·
O=C(NC1CCCCC1)C(c1ccc(F)cc1)N(Cc1ccco1)C(=O)CN1C(=O)c2ccccc2S1(=O)=O (stereo not drawn)	-2	35	4	0	5	·
O=C(c1cccc(N2C(=O)C3C4C=CC(C4)C3C2=O)c1)N1CCN(c2ccccc2)CC1 (stereo not drawn)	-5	0	1	-5	0	·
Cc1cc(Br)ccc1SCC(=O)OCC(=O)Nc1ccccc1C#N	-6	0	0	-5	0	·
Fc1ccc(-c2cc(-c3nnc4n3CCCCC4)c3ccccc3n2)cc1	52*	5	3	-8	7	-12
Cc1cc(C(=O)NCC23CC4CC(CC(C4)C2)C3)c(C)o1	-2	3	1	10	0	·
O=C(N/C=N/OCc1cccc(C(F)(F)F)c1)N1OC[C@@H]2COc3ccc4ccccc4c3[C@@H]21	92*	2	3	36	0	-3
CCOC(=O)c1ccc2c(c1)nc(C1CCN(S(=O)(=O)c3cccs3)CC1)n2CC	100*	31	0	23	2	5
COc1ccc(N(C(=O)COc2cccc(C)c2)S(=O)(=O)c2ccc(C)cc2)cc1	52*	8	9.7*	8	6	-12
Cn1nc([N+](=O)[O-])nc1Oc1ccccc1N	97*	20	0	13	1	-6
SMILES	Lmaj promast	ABCG2 block	RAM inhibit	WT yeast gro inh	ABCB1 block	Lmaj promast 1uM
NC(=O)Nc1ccccc1C(=O)N1CCC(O)(c2ccc(Cl)cc2)CC1	4	3	0	1	0	·
Cc1ccc2nc(NC(=O)CCCC(=O)O)sc2c1	-4	0	6	-2	0	·
O=c1c(Cl)nc2cc(Cl)ccc2n1CCNc1ncc(C(F)(F)F)cc1Cl	101*	1	3	1	0	101*
Clc1ccc(-c2cc(-c3nnc4n3CCCCC4)c3ccccc3n2)cc1	-3	0	7	25	0	·
CCC(CO)NCC(O)COCc1ccc2c(c1)OCO2 (stereo not drawn)	-5	2	1	-2	0	·
CCNC(=O)NC(=O)COC(=O)CCCSc1nc2ccccc2s1	-4	0	0	-6	1	·
COc1ccc(NS(=O)(=O)c2cc(C)ccc2NC(=O)c2cc(C)oc2C)cc1	52*	3	0	-6	1	19
CCOC(=O)N1CCN=C1SCc1ccc(Cl)c(Cl)c1	2	-1	-2	37	0	·
Cc1ccc(S(=O)(=O)N(C)CC(=O)O/N=C(\N)c2cccc([N+](=O)[O-])c2)cc1	-3	17	8	-7	0	·
CCN(CC)CCOC(c1ccccc1)c1ccc(C)cc1 (stereo not drawn)	96*	1	1	9	1	74*
O=C(C[n+]1ccccc1)c1ccc(-c2ccccc2)cc1	96*	0	1	10	0	7
c1ccc(-c2nc3cc4ccccc4cc3[nH]2)nc1	100*	1	0	41	0	-5
CN(c1ccccc1)S(=O)(=O)c1cccc(C(=O)OCC(=O)NCCCN2CCCC2=O)c1	-2	0	0	-2	0	·
COC(=O)CN(c1ccccc1)S(=O)(=O)c1cc(Br)ccc1OC	10	15	2	16	2	·
CCN1CCCC1CNS(=O)(=O)c1ccc(C(=O)Nc2ccccc2)cc1 (stereo not drawn)	5	14	1	10	1	·
COc1ccc2c(C)cc3nncn3c2c1	12	8	0	7	0	·
Cc1cc(C)n(-c2cccc(C(=O)O)c2)n1	-11	4	0	0	0	·
COc1cc(Cl)c(C)cc1NC(=O)CSc1nnc(CCC(=O)O)c(=O)[nH]1	-4	0	1	-10	0	·
O=C(N/N=C\c1ccc(CN(Cc2ccc(Cl)cc2)S(=O)(=O)c2ccccc2)o1)C(=O)Nc1ccc(F)cc1	81*	14	2	5	0	43
O=C1OC(Nc2ccc3c(c2)OCO3)c2ccccc21 (stereo not drawn)	60*	1	1	15	0	-7
O=C(CCCCCN1C(=O)CCC1=O)Nc1ccc(Cl)c(C(F)(F)F)c1	1	4	2	-5	1	·
c1ccc2c(NC3=NCCCCS3)cccc2c1	14	0	0	-9	0	·
COc1ccc(C2C(=O)N(C3CCCCC3)CC(=O)N2Cc2ccc3c(c2)OCO3)cc1 (stereo not drawn)	91*	2	0	1	2	-14
CCOC(=O)COc1ccc(/C=C2/SC(=Nc3ccccc3)N(Cc3cccnc3)C2=O)cc1OC	60*	8	1	9	17	-8
O=c1[nH]c(=O)c2cc([N+](=O)[O-])cc([N+](=O)[O-])c2[nH]1	91*	3	-1	-14	0	13
NC(C(=O)O)C1CC(Cl)=NO1 (stereo not drawn)	100*	0	-1	-1	0	94*
Cc1cc(Nc2ncc(Cl)cc2Cl)n(-c2ccccc2C)n1	82*	4	0	57	1	-11
